Data taken from ChEMBL document CHEMBL4376818, “Discovery of Novel Pyrazolo-pyridone DCN1 Inhibitors Controlling Cullin Neddylation” (J Med Chem, 2019).
pEC50, pIC50: −log10 of the molar value. Converted amounts (≈) assume the structure as drawn. The source made the active and inactive calls. The rule behind the calls is not given here.

Columns and labels:
[1] = test system: HCC95; assay: Cytotoxicity against human HCC95 cells overexpressing DCN1 assessed as cell growth inhibition after 72 hrs by Celltiter-Glo assay; assay type: cell-based; details: HCC95, 72 h
Procedure, shortened: (§1)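 Cells were seeded overnight at 37 °C, 5% CO2, at densities validated for logarithmic growth (BJ 1000 cells/well, HCC95 600 cells/well), then treated with ten 3-fold serial dilutions from DMSO stocks for 72 h. […] Fit on a semi-log plot; ≥3 technical and 2 biological replicates.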

[2] = Half life in mouse microsomes at 0.8 uM; assay type: ADME, Microsome
Procedure, shortened: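 Oxidative metabolic stability in murine liver microsomes, drug at 0.8 µM. Half-life is reported as mean ± SD from at least one independent experiment run in triplicate.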

[3] = test system: BJ; assay: Cytotoxicity against human BJ cells assessed as cell growth inhibition after 72 hrs by Celltiter-Glo assay; assay type: cell-based; procedure, shortened: as §1
[4] = Kinetic aqueous solubility of compound at pH 7.4; assay type: physicochemical; details: buffer, read-out: Kinetic_solubility
Procedure, shortened: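 Kinetic aqueous solubility was measured in pH 7.4 buffer. Values are reported as means ± standard deviation from at least one independent experiment run in triplicate.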

[5] = biological target: DCN1-like protein 1/NEDD8-conjugating enzyme Ubc12 (Homo sapiens, UniProt Q96GG9); assay: Inhibition of biotinylated DCN1 (unknown origin) - AlexaFluor488 labelled UBE2M (unknown origin) protein-protein interaction after 1 hr by TR-FRET assay
Chain of DCN1-like protein 1/NEDD8-conjugating enzyme Ubc12 (Q96GG9 whole entry): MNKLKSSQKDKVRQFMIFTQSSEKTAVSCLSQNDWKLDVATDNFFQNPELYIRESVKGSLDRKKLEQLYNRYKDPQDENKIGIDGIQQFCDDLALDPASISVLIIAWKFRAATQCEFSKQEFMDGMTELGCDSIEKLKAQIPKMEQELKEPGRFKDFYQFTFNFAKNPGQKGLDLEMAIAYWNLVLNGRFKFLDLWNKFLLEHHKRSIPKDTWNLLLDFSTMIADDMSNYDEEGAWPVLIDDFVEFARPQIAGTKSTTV
Chain of DCN1-like protein 1/NEDD8-conjugating enzyme Ubc12 (P61081 whole entry, further chain): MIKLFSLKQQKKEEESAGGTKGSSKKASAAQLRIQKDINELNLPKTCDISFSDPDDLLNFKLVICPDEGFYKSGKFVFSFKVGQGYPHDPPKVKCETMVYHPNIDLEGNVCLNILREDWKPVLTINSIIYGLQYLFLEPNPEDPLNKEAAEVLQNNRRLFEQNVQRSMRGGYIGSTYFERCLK

[6] = test system: HCC95; assay: Induction of ROS generation in human HCC95 cells at 30 uM after 5 hrs by H2DCFDA dye based fluorescence assay; assay type: functional, cell-based
Procedure, shortened: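 HCC95 cells were seeded at 25,000 cells/well and incubated overnight. They were PBS-washed, loaded with DCFDA for 45 min at 37 °C in the dark, washed twice, then exposed to compound in buffer for 5 h at 37 °C in the dark. Fluorescence was read at Ex/Em 485/535 nm.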

[7] = biological target: T1, DCN1-like protein 3 (Homo sapiens) (UniProt Q8IWE4); assay: Inhibition of DCN3 (unknown origin) assessed as decrease in DCN1-stimulated NEDD8 transfer from UBE2M to CUL2 at 120 uM after 10 sec by pulse-chase assay
T1 sequence (whole entry): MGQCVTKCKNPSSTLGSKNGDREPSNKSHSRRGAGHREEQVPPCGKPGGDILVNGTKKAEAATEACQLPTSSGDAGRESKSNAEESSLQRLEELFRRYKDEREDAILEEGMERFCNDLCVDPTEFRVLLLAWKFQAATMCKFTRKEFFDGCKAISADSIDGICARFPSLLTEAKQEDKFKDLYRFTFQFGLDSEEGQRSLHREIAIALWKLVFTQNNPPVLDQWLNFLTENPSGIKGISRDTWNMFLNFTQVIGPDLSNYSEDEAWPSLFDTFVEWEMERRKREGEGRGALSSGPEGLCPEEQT

[8] = biological target: T2, DCN1-like protein 4 (Homo sapiens) (UniProt Q92564); assay: Inhibition of DCN4 (unknown origin) assessed as decrease in DCN1-stimulated NEDD8 transfer from UBE2M to CUL2 at 60 uM after 10 sec by pulse-chase assay
T2 sequence (whole entry): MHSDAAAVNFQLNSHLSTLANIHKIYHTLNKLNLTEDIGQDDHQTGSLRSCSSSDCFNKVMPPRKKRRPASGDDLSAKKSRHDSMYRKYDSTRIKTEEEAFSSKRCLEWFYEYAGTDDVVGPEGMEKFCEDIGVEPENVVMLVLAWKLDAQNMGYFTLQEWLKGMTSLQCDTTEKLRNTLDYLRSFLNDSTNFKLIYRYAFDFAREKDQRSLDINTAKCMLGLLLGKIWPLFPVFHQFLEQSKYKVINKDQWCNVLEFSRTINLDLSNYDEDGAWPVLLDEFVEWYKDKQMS

[9] = biological target: T3, DCN1-like protein 5 (Homo sapiens) (UniProt Q9BTE7); assay: Inhibition of DCN5 (unknown origin) assessed as decrease in DCN1-stimulated NEDD8 transfer from UBE2M to CUL2 at 60 uM after 10 sec by pulse-chase assay
T3 sequence (whole entry): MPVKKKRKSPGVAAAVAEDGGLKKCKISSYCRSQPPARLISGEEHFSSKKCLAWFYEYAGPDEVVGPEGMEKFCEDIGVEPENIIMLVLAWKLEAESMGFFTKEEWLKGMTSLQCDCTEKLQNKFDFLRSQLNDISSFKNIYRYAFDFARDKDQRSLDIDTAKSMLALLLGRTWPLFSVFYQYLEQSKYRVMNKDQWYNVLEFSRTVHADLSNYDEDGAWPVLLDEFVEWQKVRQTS

[10] = biological target: DCN1-like protein 2 (Homo sapiens) (UniProt Q6PH85); assay: Inhibition of DCN2 (unknown origin) assessed as decrease in DCN1-stimulated NEDD8 transfer from UBE2M to CUL2 at 10 uM after 10 sec by pulse-chase assay
Chain of DCN1-like protein 2 (Homo sapiens) (Q6PH85 whole entry): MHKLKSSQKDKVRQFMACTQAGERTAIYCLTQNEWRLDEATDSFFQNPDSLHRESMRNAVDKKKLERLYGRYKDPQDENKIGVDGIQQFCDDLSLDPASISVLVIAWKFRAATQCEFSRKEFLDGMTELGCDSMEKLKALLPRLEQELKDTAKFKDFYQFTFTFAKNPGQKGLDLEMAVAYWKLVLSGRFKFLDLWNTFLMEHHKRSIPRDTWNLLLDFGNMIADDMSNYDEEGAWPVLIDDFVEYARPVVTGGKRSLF

Cc1ccc([C@H]2c3c(C)nn(-c4ccccc4)c3NC(=O)[C@H]2NC(=O)c2cccc(C)c2)cc1 (relative stereo)
pEC50 [1]: < 4.60
half-life at 0.8 µM [2]: 18 min
pEC50 [3]: < 4.60
solubility kinetic [4]: 1.1 µM (≈ 0.496 µg/mL)
pIC50 [5]: 5.29

Cc1cccc(C(=O)N[C@@H]2C(=O)Nc3c(c(C)nn3-c3ccccc3)[C@@H]2Cc2ccccc2)c1
pIC50 [5]: 5.52

Cc1nn(-c2ccccc2)c2c1[C@H](c1ccc(F)cc1)[C@H](NC(=O)c1ccccc1)C(=O)N2
pIC50 [5]: 4.89

Cc1cccc(C(=O)N[C@@H]2C(=O)Nc3c(c(C)nn3Cc3ccccc3)[C@@H]2c2ccc(F)cc2)c1
pIC50 [5]: < 4.82

Cc1cccc(C(=O)N[C@@H]2C(=O)N(C)c3c(c(C)nn3C(C)(C)C)[C@@H]2c2ccc(F)cc2)c1
pIC50 [5]: 5.64

Cc1cccc(C(=O)N[C@@H]2C(=O)Nc3c(c(C)nn3C3CCCC3)[C@@H]2c2ccc(F)cc2)c1 (racemic)
pEC50 [1]: < 4.60
half-life at 0.8 µM [2]: 30 min
pEC50 [3]: < 4.60
solubility kinetic [4]: 17.1 µM (≈ 7.64 µg/mL)
pIC50 [5]: 6.52

Cc1cncc(C(=O)N[C@@H]2C(=O)Nc3c(c(C)nn3-c3ccccc3)[C@@H]2c2ccc(F)cc2)c1
pIC50 [5]: < 4.82

CCOC1=Nc2c(c(C)nn2-c2ccccc2)[C@H](c2ccc(F)cc2)[C@@H]1NC(=O)c1cccc(C)c1
pEC50 [1]: < 4.60
pEC50 [3]: < 4.60

Cc1ccccc1C(=O)N[C@@H]1C(=O)Nc2c(c(C)nn2-c2ccccc2)[C@@H]1c1ccc(F)cc1
pIC50 [5]: < 4.82

Cc1cccc(C(=O)N[C@@H]2C(=O)Nc3c(c(C)nn3C3CC3)[C@@H]2c2ccc(F)cc2)c1
pIC50 [5]: 5.70

Cc1cccc(C(=O)N[C@@H]2C(=O)Nc3c(c(C)nn3-c3ccccc3)[C@@H]2c2ccc(F)nc2)c1
pIC50 [5]: 5.46

CCC(C)n1nc(C)c2c1NC(=O)[C@@H](NC(=O)c1cccc(C)c1)[C@H]2c1ccc(F)cc1 (stereo in doubt; 22b)
pIC50 [5]: 6.22

Cc1nn(-c2ccccc2)c2c1[C@H](c1ccc(F)cc1)[C@H](NC(=O)c1cccc(C(C)(C)C)c1)C(=O)N2
pIC50 [5]: < 4.82

CCn1nc(C)c2c1NC(=O)[C@@H](NC(=O)c1cccc(C)c1)[C@H]2c1ccc(F)cc1 (racemic)
pEC50 [1]: < 4.60
half-life at 0.8 µM [2]: 36 min
pEC50 [3]: < 4.60
solubility kinetic [4]: 92.8 µM (≈ 37.7 µg/mL)

CCC(C)n1nc(C)c2c1NC(=O)[C@@H](NC(=O)c1cccc(C)c1)[C@H]2c1ccc(F)cc1 (stereo in doubt; 22a)
pIC50 [5]: 6.15

Cc1ccc(C(=O)N[C@@H]2C(=O)Nc3c(c(C)nn3-c3ccccc3)[C@@H]2c2ccc(F)cc2)cc1
pIC50 [5]: < 4.82

CCCN1C(=O)[C@@H](NC(=O)c2cccc(C)c2)[C@@H](c2ccc(F)cc2)c2c1nn(CCC)c2C
pEC50 [1]: < 4.60
pEC50 [3]: < 4.60

CCCCN1CCC(N(Cc2ccccc2)C(=O)Nc2ccc(Cl)c(Cl)c2)CC1
Activity [6]: inactive

Cc1cccc(C(=O)N[C@@H]2C(=O)Nc3c(c(C)nn3C(C)(C)C)[C@@H]2c2ccc(F)cc2)c1
pIC50 [5]: 6.30

Cc1cccc(C(=O)N[C@@H]2C(=O)Nc3n[nH]c(C)c3[C@@H]2c2ccc(F)cc2)c1
pIC50 [5]: < 4.82

CCCn1nc(C)c2c1N(CC)C(=O)[C@@H](NC(=O)c1cccc(C)c1)[C@H]2c1ccc(F)cc1 (racemic)
pEC50 [1]: < 4.60
half-life at 0.8 µM [2]: < 6 min
pEC50 [3]: < 4.60
solubility kinetic [4]: 10.9 µM (≈ 4.89 µg/mL)
pIC50 [5]: 6.70

CCC[C@H]1c2c(C)nn(-c3ccccc3)c2NC(=O)[C@H]1NC(=O)c1cccc(C)c1
pIC50 [5]: 5.51

Cc1cccc(C(=O)N[C@@H]2C(=O)Nc3c(c(C)nn3-c3ccccc3)[C@@H]2c2cccc(F)c2)c1
pIC50 [5]: 5.15

CCCn1nc(C)c2c1NC(=O)[C@@H](NC(=O)c1cccc(C)c1)[C@H]2c1ccc(F)cc1
pIC50 [5]: 5.92

CCN1C(=O)[C@@H](NC(=O)c2cccc(C)c2)[C@@H](c2ccc(F)cc2)c2c(C)nn(-c3ccccc3)c21 (relative stereo)
inhibition [7]: inactive
pEC50 [1]: < 4.60
inhibition [8]: inactive
inhibition [9]: inactive
pEC50 [3]: < 4.60
Activity [6]: inactive
inhibition [10]: Active

CCN1C(=O)[C@@H](NC(=O)c2cccc(C)c2)[C@@H](c2ccc(F)cc2)c2c(C)nn(C3CCCC3)c21
pIC50 [5]: 6.10

CCN1C(=O)[C@@H](NC(=O)c2cccc(C)c2)[C@@H](c2ccc(F)cc2)c2c(C)nn(C3CC3)c21 (racemic)
pEC50 [1]: < 4.60
half-life at 0.8 µM [2]: < 6 min
pEC50 [3]: < 4.60
solubility kinetic [4]: 46.1 µM (≈ 20.6 µg/mL)
pIC50 [5]: 6.70

Cc1cccc(C(=O)N[C@@H]2C(=O)Nc3c(c(C)nn3-c3ccccc3)[C@@H]2c2ccccc2)c1
pIC50 [5]: 5.40

Cc1nn(-c2ccccc2)c2c1[C@H](c1ccc(F)cc1)[C@H](NC(=O)c1cccc(I)c1)C(=O)N2
pIC50 [5]: 5.15

Cc1nn(-c2ccccc2)c2c1[C@H](c1ccc(F)cc1)[C@H](NC(=O)c1ccc(Cl)c(Cl)c1)C(=O)N2
pIC50 [5]: < 4.82

CC(=O)N1C(=O)[C@@H](NC(=O)c2cccc(C)c2)[C@@H](c2ccc(F)cc2)c2c(C)nn(-c3ccccc3)c21
pIC50 [5]: 5.25

Cc1cccc(C(=O)N[C@H]2C(=O)Nc3c(c(C)nn3-c3ccccc3)[C@@H]2c2ccc(F)cc2)c1 (racemic)
pEC50 [1]: < 4.60
pEC50 [3]: < 4.60
Activity [6]: inactive

Cc1cccc(C(=O)N[C@@H]2C(=O)Nc3c(c(C)nn3-c3ccccc3)[C@@H]2C2CCCCC2)c1
pIC50 [5]: 5.89

Cc1cccc(C(=O)N[C@@H]2C(=O)Nc3c(c(C)nn3-c3ccccc3)[C@@H]2c2cccnc2)c1
pIC50 [5]: < 4.82

Cc1cccc(C(=O)N[C@@H]2C(=O)Nc3c(c(C)nn3-c3ccccc3)[C@@H]2c2ccc(F)cc2)c1 (racemic)
pEC50 [1]: < 4.60
half-life at 0.8 µM [2]: 66 min
pEC50 [3]: < 4.60
solubility kinetic [4]: 5.5 µM (≈ 2.5 µg/mL)
pIC50 [5]: 5.85

CC(=O)CN1C(=O)[C@@H](NC(=O)c2cccc(C)c2)[C@@H](c2ccc(F)cc2)c2c(C)nn(-c3ccccc3)c21
pIC50 [5]: 5.15

Cc1cccc(C(=O)N[C@@H]2C(=O)N(C(C)C)c3c(c(C)nn3-c3ccccc3)[C@@H]2c2ccc(F)cc2)c1
pIC50 [5]: 5.39

Cc1cccc(C(=O)N[C@@H]2C(=O)Nc3c(c(C)nn3-c3ccccn3)[C@@H]2c2ccc(F)cc2)c1
pIC50 [5]: < 4.82
